The record followed here is paper PMC9082043 (RSC Advances, 2018).

As a reminder, the IC50 is the concentration that inhibits the measured activity by half.

Assay [1] concerns HepG2 (human liver cancer cells). Briefly: MTT antiproliferative assay, HepG2. The format is cell-based. The note with it: read-out: IC50 HepG2. In short, it runs like this: (§1)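 MTT assay on HepG2, SK-OV-3, NCI-H460, BEL-7404 and normal HL-7702 cells, with 5-fluorouracil and cisplatin run alongside as positive controls.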
In assay [2] the test system is HL-7702 (human liver normal cells). The assay is described as follows: MTT cytotoxicity assay, HL-7702 normal cells. The format is cell-based. The note with it: L02, 48 h, read-out: IC50 HL-7702. In short, it runs like this: as §1
Background: Tetrazolium assays rely on reduction of a dye to a coloured formazan, in cell work by metabolically active cells.

For assay [3], the system named is NCI-H460 (human large cell lung cancer cells). The assay is described as follows: MTT antiproliferative assay, NCI-H460. The note with it: read-out: IC50 NCI-H460. The format is cell-based. The procedure, abridged: as §1
In assay [4] the test system is SK-OV-3 (human ovarian cancer cells). Briefly: MTT antiproliferative assay, SK-OV-3. In kind it is cell-based. The settings on record: read-out: IC50 SKOV-3. In short, it runs like this: as §1
Assay [5] concerns BEL-7404 (human liver cancer cells). The assay is described as follows: MTT antiproliferative assay, BEL-7404. The format is cell-based. The settings on record: read-out: IC50 BEL-7404, 48 h, mean ± SD of three experiments. The procedure, abridged: as §1
In another assay the test system is HepG2 xenograft. Briefly: In vivo antitumor activity, HepG2 xenograft model. On the set-up: species or system SPF BALB/c nude mice. In short, it runs like this:
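HepG2 xenografts in SPF BALB/c nude mice, randomised into vehicle, low-dose (10 mg kg−1), high-dose (20 mg kg−1) and paclitaxel (5 mg kg−1) groups. All were injected in 5% DMSO/saline (v/v). Tumours were measured twice weekly in two dimensions to give volume, mean ± SD, n = 6. The relative tumour increment rate (T/C, %) was taken at day 41.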

The mark [6] stands for this setting: MTT, 48 h, mean ± SD of three experiments.

The structures appear in SMILES notation. Where two headings read alike, the source gives them in different places.

As to `O=c1[nH]cc(F)c(=O)[nH]1` [5-FU, 5-fluorouracil], the IC50 was 32 ± 0.56 µM in assay [1] (Homo sapiens, HepG2, 48 h); 58.7 ± 2.31 µM in assay [2]; 45.4 ± 0.94 µM in assay [3] (Homo sapiens, NCI-H460, 48 h); 26.3 ± 0.57 µM in assay [4] (Homo sapiens, SK-OV-3, 48 h).

For `N.N.[Cl][Pt][Cl]` [Cisplatin, cisplatin], the IC50 in assay [1] (setting [6]) amounted to 10.1 ± 0.71 µM; in assay [3] (setting [6]) it was 20.4 ± 0.5 µM; in assay [4] (setting [6]), 15.6 ± 1.7 µM; in assay [5] it was 14.7 ± 0.66 µM.

As for `CC(=O)O[C@H]1C(=O)[C@@]2(C)[C@H]([C@H](OC(=O)c3ccccc3)[C@]3(O)C[C@H](OC(=O)[C@H](O)[C@@H](NC(=O)c4ccccc4)c4ccccc4)C(C)=C1C3(C)C)[C@]1(OC(C)=O)CO[C@@H]1C[C@@H]2O` [Paclitaxel, paclitaxel], the “T/C value (relative tumor increment rate)” value with HepG2 xenograft (5 mg kg^−1 dose) amounted to 19.0%. Also, the “effect on tumour volume in mice” value with HepG2 xenograft (3a1 10 and 20 mg kg^−1, paclitaxel 5 mg kg^−1, compared with control) is “significantly inhibited the increase in the tumour volume”.
